Rows were chosen to be rich in hits. Some 1.9% of all compounds tested hit in one or more screens of this group.
SENP1 FRET inh = SENP1 (human) catalytic domain inhibition; recombinant SENP1 catalytic domain, CyPet-SUMO1-YPet FRET cleavage; inhibition, % at 10 µM; 360,000 tested, 0.21% active; AID 624204;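 active = inhibition at least 30% at 10 µM, raw YFP signal under a set limit, fluorescence ratio 0.5 to 1.5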
Target sequence (Q9P0U3 419-644 limits assumed): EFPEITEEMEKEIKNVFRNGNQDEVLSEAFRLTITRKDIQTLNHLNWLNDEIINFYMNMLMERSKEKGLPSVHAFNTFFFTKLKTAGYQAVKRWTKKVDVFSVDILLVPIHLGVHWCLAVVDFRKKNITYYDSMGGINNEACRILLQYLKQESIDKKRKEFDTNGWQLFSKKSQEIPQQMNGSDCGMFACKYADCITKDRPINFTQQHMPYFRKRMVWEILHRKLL
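Material – human SENP1 catalytic domain · Input – SENP1 enzyme, 20 pM final · Compound dosing – single concentration of 10 µM compound, 0.5% DMSO final · Timing – enzyme reaction for 50 min at room temperature, dark · Measured by – FRET fluorescence in CFP and YFP emission channels · Control set – no-enzyme wells low, DMSO-plus-enzyme wells high control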
ADAM17 inh = inhibits human ADAM17; AID 720648; P78536; recombinant ADAM17, EDANS/DABCYL FRET peptide cleavage; 370,000 tested, 0.83% active; inhibition, % at 6.95 µM;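 active = inhibition above the mean of compounds lying between control limits plus 3 SD, set per campaign, cut at about 8.5% in these data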
ADAM10 inh = inhibitors of human ADAM10. O14672. recombinant ADAM10, EDANS/DABCYL FRET peptide cleavage, 3 h. inhibition, % at 7 µM. 370,000 tested, 0.62% active;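 active = inhibition above a per-campaign cutoff equal to the mean of compounds falling between control-based bounds plus 3 SD, cut at about 20% in these data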
FAS TE block = blocks the thioesterase domain of human fatty acid synthase; 360,000 tested, 0.67% active; inhibition, % at 15 µM; P49327; recombinant FAS-TE, OMFH fluorogenic substrate, fluorescence endpoint;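 active = compounds whose normalised, plate-corrected inhibition of enzyme fluorescence in the single-dose primary screen is 50% or more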
ADAM10 confirm = human ADAM10 inhibition, confirmation; shares compounds with ADAM10 inh; 2,100 tested, 1% active; inhibition, % at 6.95 µM; ADAM10 QFRET peptide cleavage, EDANS fluorescence;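 active = inhibition above about 20% chosen separately for each screening run, limit read from the data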
ADAM17 ctr = counter-screen for ADAM10 exosite inhibitors: inhibitors of human ADAM17; shares compounds with ADAM10 inh; ADAM17 QFRET peptide cleavage, EDANS fluorescence; inhibition, % at 6.95 µM; 2,100 tested, 0.5% active; AID 743214;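 active = mean triplicate inhibition above the solvent-only control wells' mean plus 3 SD, cut at about 12% in these data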
ADAM10 counter = inhibits human ADAM10 in ADAM17 exosite counter-screen; shares compounds with ADAM17 inh; recombinant ADAM10, EDANS/DABCYL FRET peptide cleavage, 3 h; inhibition, % at 6.95 µM; 2,900 tested, 47% active; AID 743256;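 active = mean inhibition over the triplicate runs exceeds the activity threshold set in the earlier primary screen, cut at about 20% in these data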
ADAM17 confirm = confirmation of inhibitors of human ADAM17; 2,900 tested, 65% active; AID 743257; inhibition, % at 6.95 µM; shares compounds with ADAM17 inh; recombinant ADAM17, EDANS/DABCYL QFRET peptide cleavage;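 active = mean inhibition across replicates above the hit cutoff set in the primary screen, cut at about 8.5% in these data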
Each line names hits and unclear results; the compound was inactive in the other large screens (follow-up assays come after a bar, where shown).

Cc1cc(C)c(CSc2ncc(-c3ccc([N+](=O)[O-])cc3)[nH]2)c(C)c1	ADAM17 inh 11, ADAM10 inh 34 | ADAM10 confirm inactive | ADAM17 ctr inactive | ADAM10 counter 41 | ADAM17 confirm 23
O=C(Nc1nc2ccccc2s1)C1CCCN1S(=O)(=O)c1ccc(Cl)cc1 (configuration not stated)	ADAM17 inh 11.3, ADAM10 inh 30.5 | ADAM10 confirm inactive | ADAM17 ctr inactive | ADAM10 counter 32.8 | ADAM17 confirm 16.5
CCOC(=O)[C@@]12CCCC=C1N(CCc1ccc(Cl)cc1)C(=O)[C@H]2CC(=O)NCC1CCCCC1	none (no result: SENP1 FRET inh, FAS TE block)
Cc1ccc(NS(=O)(=O)c2ccc(Cl)c(NC(=S)NC(=O)C3CCCCC3)c2)cc1Cl	ADAM17 inh 13.4, ADAM10 inh 26.7 | ADAM10 confirm inactive | ADAM17 ctr inactive | ADAM10 counter 46.2 | ADAM17 confirm 26.7
O=C(Nc1ccccc1)Nc1cc(Cl)cc(Cl)c1	none
CCOC(=O)c1ccc(S(=O)(=O)NCC(c2ccc(N(C)C)cc2)c2c[nH]c3ccccc23)cc1 (configuration not stated)	ADAM17 inh 12, ADAM10 inh 26 | ADAM10 confirm inactive | ADAM17 ctr inactive | ADAM10 counter 36 | ADAM17 confirm 23
Cc1ccc(-n2nnnc2SCC(=O)c2cc(C)n(-c3cc(C)on3)c2C)c(C)c1	ADAM17 inh 15, ADAM10 inh 24 | ADAM10 confirm inactive | ADAM17 ctr inactive | ADAM10 counter inactive | ADAM17 confirm 11
Cc1ccc(C2CN(C)C3(C(=O)Nc4ccccc43)C23COc2ccccc2C3=O)cc1 (configuration not stated)	ADAM17 inh 9.6, ADAM10 inh 27 | ADAM10 confirm inactive | ADAM17 ctr inactive | ADAM10 counter 35 | ADAM17 confirm 19
Cc1cc(N2CCCCC2)nc(SCc2ccc(C#N)cc2)n1	ADAM17 inh 8.6, ADAM10 inh 25.6 | ADAM10 confirm inactive | ADAM17 ctr inactive | ADAM10 counter 20.4 | ADAM17 confirm 13.1
CCCCNS(=O)(=O)/C=C/c1ccc(F)cc1CNC(=O)OC(C)(C)C	none (no result: SENP1 FRET inh, FAS TE block)
Cc1ccc(Cn2nnc3c(=O)[nH]c(C4CCN(S(=O)(=O)c5cc(C)ccc5C)CC4)nc32)cc1	ADAM17 inh 15, ADAM10 inh 43 | ADAM10 confirm inactive | ADAM17 ctr inactive | ADAM10 counter 25 | ADAM17 confirm 11
Cc1ccc(C=Nn2c(-c3n[nH]c4c3CCC4)n[nH]c2=S)o1	none (no result: SENP1 FRET inh, FAS TE block)
COc1cccc(C(=O)NC(=S)Nc2ccc(N3CCCC3)cc2)c1	ADAM17 inh 12.5, ADAM10 inh 32.2 | ADAM10 confirm inactive | ADAM17 ctr inactive | ADAM10 counter inactive | ADAM17 confirm 10.8
CCc1cccc(C)c1NC(=O)CN1CCN(S(=O)(=O)c2ccc(C(C)(C)C)cc2)CC1	ADAM17 inh 10.0, ADAM10 inh 24.2 | ADAM10 confirm inactive | ADAM17 ctr inactive | ADAM10 counter inactive | ADAM17 confirm inactive
COc1ccc(CNc2nc(-c3ccccc3)nc3ccccc23)cc1OC	ADAM17 inh 12.7, ADAM10 inh 21.9 | ADAM10 confirm inactive | ADAM17 ctr inactive | ADAM10 counter 23.5 | ADAM17 confirm 16.6
COC(=O)[C@]12C[C@H](CC(=O)N3CCN(C(=O)c4ccco4)CC3)C(=O)N(Cc3ccco3)C1=C[C@H](C(C)C)O[C@@H]2C1CC1	none (no result: SENP1 FRET inh, FAS TE block)
Cc1ccc(S(=O)(=O)Nc2ccc(NC(=O)Nc3cccc(C(F)(F)F)c3)cc2)cc1	ADAM17 inh 21.8, ADAM10 inh 41.3 | ADAM10 confirm inactive | ADAM17 ctr inactive | ADAM10 counter 42.6 | ADAM17 confirm 18.6
COC(=O)C1CN(Cc2ccccc2)CCS(=O)(=O)N1Cc1ccc(Cl)cc1 (configuration not stated)	none (no result: SENP1 FRET inh, FAS TE block)
C=CCCC(=O)N1C[C@H]2CCN(C)[C@H]2C[C@H]1c1ccccc1Br	none (no result: SENP1 FRET inh, FAS TE block)
C[C@@H]1CCCCO[C@@H](CN(C)S(=O)(=O)c2ccccc2)[C@@H](C)CN([C@H](C)CO)C(=O)c2cc(NS(=O)(=O)c3ccc(F)cc3)ccc2O1	ADAM17 inh 17, ADAM10 inh 27 | ADAM10 confirm inactive | ADAM17 ctr inactive | ADAM10 counter 28 | ADAM17 confirm 15
Cc1cc(-n2c(C)cc(C(=O)CSc3nnnn3-c3ccccc3)c2C)no1	none
CCN(CC)S(=O)(=O)c1cccc(C(=O)Oc2cccc(NC(=O)c3cccs3)c2)c1	ADAM17 inh 9.3, ADAM10 inh 27.0 | ADAM10 confirm inactive | ADAM17 ctr inactive | ADAM10 counter 22.3 | ADAM17 confirm 13.2
O=C(O)c1cc([N+](=O)[O-])ccc1N1CCCCC1	none
O=C1C=C(c2ccc3[nH]ccc3c2)C[C@@H](c2ccc(Cl)cc2)C1	ADAM17 inh 15, ADAM10 inh 21 | ADAM10 confirm inactive | ADAM17 ctr inactive | ADAM10 counter inactive | ADAM17 confirm inactive
COC(=O)[C@H]1C[C@@]2(N3CCCCC3)c3ccccc3N(S(=O)(=O)c3ccccc3)[C@H]2N1	none (no result: SENP1 FRET inh, FAS TE block)
O=C(NNC(=O)c1cccc(S(=O)(=O)N2CCCCC2)c1)c1ccccc1	none
C[C@H]1CN([C@@H](C)CO)C(=O)Cc2cc(NC(=O)CCC(F)(F)F)ccc2O[C@H]1CN(C)Cc1ccc(C(F)(F)F)cc1	ADAM17 inh 11, ADAM10 inh 25 | ADAM10 confirm inactive | ADAM17 ctr inactive | ADAM10 counter 27 | ADAM17 confirm 16
NC(=O)CC(NC(=O)c1ccc(Br)cc1)c1ccc(N2CCCCCC2)c([N+](=O)[O-])c1 (configuration not stated)	ADAM17 inh 12, ADAM10 inh 22 | ADAM10 confirm inactive | ADAM17 ctr inactive | ADAM10 counter inactive | ADAM17 confirm inactive
C[C@H](CCC(=O)N(c1ccccc1)c1ccccc1)CC1CCCCC1	none (no result: SENP1 FRET inh, FAS TE block)
CSc1cccc(NC(=O)CCCOc2ccc(Cl)cc2C)c1	ADAM17 inh 19, ADAM10 inh 31 | ADAM10 confirm inactive | ADAM17 ctr inactive | ADAM10 counter 38 | ADAM17 confirm 19
CCOC(=O)C1=C(SCC)c2cc3c(n2C1=O)CCCC3	none

From PubChem BioAssay
